Read-outs that look alike come from different tables or passages of the source.
What was measured:
Type in all cases: cell-based
CatSper [1] = biological target: T1, CatSper (Homo sapiens, UniProt Q7RTX7+Q86XQ3+Q8NEC5+Q96P56); test: Human sperm calcium influx assay, activation; conditions: for Emax: read-out: Emax, %, Steroid Alone; for Emax, %, Steroid Alone: percent of response to saturating PROG (3 µM); for fold less potent than PROG (calcium influx): relative to PROG; for fold lower activity than the corresponding pregnanolones (10–11): hydroxylation of the 21 position
Procedure, shortened: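 Semen from healthy donors was liquefied at 37 °C, washed twice in low pH/low K+ buffer (pH 6.7, 0.2 mM CaCl2), then loaded with 10 µM Fluo-4-AM plus 1 mM probenecid, 30 min, room temperature, dark. On FLIPR, buffer was added first, then openers 2 min later. Fluorescence was read for 7 min at 2-s intervals. EC50 came from 8-point, 3-fold dilutions in duplicate, peak height, four-parameter fit. Emax is relative to 3 µM progesterone. Activators were retested with 30 µM mibefradil.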

CatSper [2] = biological target: T1, CatSper; conditions: for IC50: human sperm, mean ±SD
human sperm = test: Computer-assisted sperm analysis
Procedure, shortened: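 Donor semen was liquefied ≥40 min at 37 °C, then swim-up in HAM's F10 for 1 h at 37 °C, 5% CO2. Cells were adjusted to 10x10^6/mL and capacitated in HAM's F10 with 5% BSA and 15 mM NaHCO3 at 37 °C, 5% CO2, with test compound or DMSO. HAM was induced with 100 nM progesterone or 100 nM PGE1. CASA at 37 °C used ≥10 fields, ≥200 cells. Motility classes came from VAP/VSL/VCL-derived LIN and STR, normalized to vehicle controls, ≥3 experiments.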

[3] = pEC50, calcium influx, Steroid Alone, human sperm, mean ±SD

| Compound | EC50 (CatSper [1]; [3]) | Emax (CatSper [1]) | pEC50, calcium influx, Steroid Alone (CatSper [1]; human sperm, mean ±SD) | Emax, %, Steroid Alone (CatSper [1]) | further results |
| --- | --- | --- | --- | --- | --- |
| CCCCC[C@H](O)/C=C/[C@H]1[C@H](O)CC(=O)[C@@H]1CCCCCCC(=O)O [compound 2, prostaglandin E1] | 3.98 nM | 101% | – | – | – |
| CC(=O)[C@H]1CC[C@H]2[C@@H]3CC[C@H]4C[C@H](O)CC[C@]4(C)[C@H]3CC[C@]12C [compound 10, 3α,5α-pregnanolone] | – | – | 6.56 ± 0.21 | 85% | – |
| CC(=O)[C@H]1CC[C@H]2[C@@H]3CC[C@@H]4C[C@H](O)CC[C@]4(C)[C@H]3CC[C@]12C [compound 11, 3α,5β-pregnanolone] | – | – | 6.26 ± 0.25 | 102% | – |
| CC(=O)[C@H]1CC[C@H]2[C@@H]3CC[C@H]4C[C@@H](O)CC[C@]4(C)[C@H]3CC[C@]12C [compound 12, 3β,5α-pregnanolone] | – | – | 7.16 ± 0.11 | 99% | – |
| CC(=O)[C@H]1CC[C@H]2[C@@H]3CC[C@@H]4C[C@@H](O)CC[C@]4(C)[C@H]3CC[C@]12C [compound 13, 3β,5β-pregnanolone] | – | – | 6.89 ± 0.20 | 92% | – |
| CC(=O)[C@H]1CC[C@H]2[C@@H]3CC[C@H]4CC(=O)CC[C@]4(C)[C@H]3CC[C@]12C [compound 14, 5α-dihydroprogesterone] | – | – | 6.99 ± 0.05 | 87% | fold less potent than PROG (calcium influx) (CatSper [1]): ~30 fold |
| CC(=O)[C@H]1CC[C@H]2[C@@H]3CC[C@H]4CC(=O)CC[C@]4(C)[C@H]3CC[C@]12C [compound 15, 5β-dihydroprogesterone] | – | – | 6.87 ± 0.17 | 95% | fold less potent than PROG (calcium influx) (CatSper [1]): ~30 fold |
| CC(=O)[C@H]1CC[C@H]2[C@@H]3C[C@@H]4O[C@@]45CC(=O)CC[C@]5(C)[C@H]3CC[C@]12C [compound 16, 5α,6α-epoxypregnan-3,20-dione] | 832 nM | 83% | – | – | – |
| CC(=O)[C@H]1CC[C@H]2[C@@H]3C[C@H]4O[C@]45CC(=O)CC[C@]5(C)[C@H]3CC[C@]12C [compound 17, 5β,6β-epoxypregnan-3,20-dione] | 417 nM | 84% | – | – | – |
| CC(=O)[C@H]1CC[C@H]2[C@@H]3CCC4=CC(=O)C(C)(C)C[C@]4(C)[C@H]3CC[C@]12C [compound 18, 2,2-dimethylprogesterone] | – | – | 6.31 ± 0.16 | 99% | fold less potent than PROG (calcium influx) (CatSper [1]): 135 fold |
| CC(=O)[C@H]1CC[C@H]2[C@@H]3C[C@@H](C)C4=CC(=O)CC[C@]4(C)[C@H]3CC[C@]12C [compound 19, 6β-methylprogesterone] | – | – | 6.58 ± 0.12 | 90% | – |
| CC(=O)[C@H]1CC[C@H]2[C@@H]3C[C@H](C)C4=CC(=O)CC[C@]4(C)[C@H]3CC[C@]12C [compound 20, 6α-methylprogesterone] | – | – | 6.16 ± 0.14 | 96% | fold less potent than PROG (calcium influx) (CatSper [1]): 190 fold |
| CC(=O)[C@H]1CC[C@H]2[C@@H]3C[C@@H](O)C4=CC(=O)CC[C@]4(C)[C@H]3CC[C@]12C [compound 21, 6β-hydroxyprogesterone] | – | – | 6.91 ± 0.10 | 116% | – |
| CC(=O)[C@H]1CC[C@H]2[C@@H]3C[C@@H](C)[C@@]4(O)CC(=O)CC[C@]4(C)[C@H]3CC[C@]12C [compound 22, 5α-hydroxy-6β-methylpregnan-3,20-dione] | 5010 nM | 95% | – | – | – |
| CC(=O)[C@H]1CC[C@H]2[C@@H]3CCC4=CC(=O)CC[C@]4(C)[C@H]3[C@@H](O)C[C@]12C [compound 23, 11β-hydroxyprogesterone] | 18.6 nM | 90% | – | – | fold less potent than PROG (calcium influx) (CatSper [1]): 5 fold |
| CC(=O)[C@H]1CC[C@H]2[C@@H]3CCC4=CC(=O)CC[C@]4(C)[C@H]3[C@H](O)C[C@]12C [compound 24, 11α-hydroxyprogesterone] | – | – | 6.90 ± 0.08 | 100% | fold less potent than PROG (calcium influx) (CatSper [1]): 35 fold |
| CC(=O)C1(O)CCC2C3CCC4=CC(=O)CCC4(C)C3CCC21C (stereo not drawn) [compound 25, 17α-hydroxyprogesterone] | 10.5 nM | 115% | – | – | fold less potent than PROG (calcium influx) (CatSper [1]): threefold |

| Compound | EC50 (CatSper [1]; [3]) | Emax (CatSper [1]) | pEC50, calcium influx, Steroid Alone (CatSper [1]; human sperm, mean ±SD) | Emax, %, Steroid Alone (CatSper [1]) | further results |
| --- | --- | --- | --- | --- | --- |
| C[C@]12CC[C@@H](O)C[C@H]1CC[C@@H]1[C@@H]2CC[C@]2(C)[C@@H](C(=O)CO)CC[C@@H]12 [compound 26, 3α,5β-THDOC] | – | – | 5.80 ± 0.26 | 100% | fold lower activity than the corresponding pregnanolones (10–11) (CatSper [1]): threefold; fold less potent than PROG (calcium influx) (CatSper [1]): ≥ 240 fold |
| C[C@]12CC[C@@H](O)C[C@@H]1CC[C@@H]1[C@@H]2CC[C@]2(C)[C@@H](C(=O)CO)CC[C@@H]12 [compound 27, 3α,5α-THDOC] | – | – | 6.05 ± 0.21 | 96% | fold lower activity than the corresponding pregnanolones (10–11) (CatSper [1]): threefold; fold less potent than PROG (calcium influx) (CatSper [1]): ≥ 240 fold |
| CC(=O)[C@H]1[C@H](O)C[C@H]2[C@@H]3CCC4=CC(=O)CC[C@]4(C)[C@H]3CC[C@@]21C [compound 28, 16α-hydroxyprogesterone] | – | – | 6.77 ± 0.18 | 106% | fold less potent than PROG (calcium influx) (CatSper [1]): 46 fold |
| CC(=O)O[C@]1(C(C)=O)CC[C@H]2[C@@H]3CCC4=CC(=O)CC[C@]4(C)[C@H]3CC[C@@]21C [compound 29, 17α-acetoxyprogesterone] | – | – | – | 31% | – |
| CC(=O)[C@@]1(O)CC[C@H]2[C@@H]3C[C@H](C)C4=CC(=O)CC[C@]4(C)[C@H]3CC[C@@]21C [compound 30, 17α-hydroxy-6α-methylprogesterone] | – | – | 6.33 ± 0.10 | 96% | fold reduction of activity relative to 17α-hydroxyprogesterone (CatSper [1]; addition of a 6α-methyl group): 47 fold |
| C[C@]12CCC(=O)C=C1[C@@H]1C[C@@H]1[C@H]1[C@@H]3[C@@H]4C[C@@H]4[C@@]4(CCC(=O)O4)[C@@]3(C)CC[C@@H]12 [compound 31, drospirenone] | 525 nM | 115% | – | – | – |
| CC(=O)[C@@]1(O)CC[C@H]2[C@@H]3CCC4=CC(=O)CCC4=C3[C@@H](c3ccc(N(C)C)cc3)C[C@@]21C [compound 32, ulipristal] | 3550 nM | 106% | – | – | – |
| CC#C[C@]1(O)CC[C@H]2[C@@H]3CCC4=CC(=O)CCC4=C3[C@@H](c3ccc(N(C)C)cc3)C[C@@]21C [compound 33, mifepristone (RU-486)] | 4680 nM | 109% | – | – | – |
| CC(=O)O[C@]1(C(C)=O)CC[C@H]2[C@@H]3CCC4=CC(=O)CCC4=C3[C@@H](c3ccc(N(C)C)cc3)C[C@@]21C [compound 34, ulipristal acetate] | > 10000 nM | 27% | – | – | – |
| C=C1C[C@H]2[C@@H]3CCC4=CC(=O)CC[C@@H]4[C@H]3CC[C@]2(C)[C@@]1(OC(C)=O)C(C)=O [compound 35, segesterone acetate] | – | – | <5 | 57% | – |
| C[C@]12CC[C@H]3[C@@H](CCC4=CC(=O)CC[C@@]43C)[C@@H]1CC[C@@H]2O [compound 36, testosterone] | – | 114% | – | – | EC50 (CatSper [1]): 219 nM |
| C[C@]12CC[C@@H]3c4ccc(O)cc4CC[C@H]3[C@@H]1CC[C@@H]2O [compound 37, 17β-estradiol] | 295 nM | 94% | – | – | – |
| C[C@H]1C[C@]2(C)[C@@H](O)CC[C@H]2[C@@H]2CCC3=CC(=O)CC[C@@H]3[C@H]21 [compound 38, 11β-methyl-19-nortestosterone] | – | – | 6.37 ± 0.32 | 85% | – |
| C[C@@H]1CC2=CC(=O)CC[C@@H]2[C@H]2CC[C@]3(C)[C@@H](O)CC[C@H]3[C@@H]21 [compound 39, 7α-methyl-19-nortestosterone] | – | – | 6.25 ± 0.37 | 86% | – |
| C[C@@H]1CC2=CC(=O)CC[C@@H]2[C@@H]2[C@@H]1[C@@H]1CC[C@H](O)[C@@]1(C)C[C@@H]2C [compound 40, 7α,11β-dimethylandrolone] | – | – | 6.06 ± 0.49 | 80% | – |
| C[C@H]1C[C@]2(C)[C@@H](O)CC[C@H]2[C@H]2[C@H]1[C@H]1CCC(=O)C=C1C[C@@H]2C [compound 41, 7β,11β-dimethylandrolone] | – | – | 5.41 ± 0.24 | 42% | – |
| COCC(=O)O[C@]1(CCN(C)CCCc2nc3ccccc3[nH]2)CCc2cc(F)ccc2[C@@H]1C(C)C [mibefradil] | – | – | – | – | calcium influx elicited by the blocker itself (CatSper [1]; ML218 up to 100 µM, mibefradil at higher concentrations): we did not observe a mibefradil-induced calcium influx; block of calcium influx for all modes of channel opening (CatSper [2]; blocker 30 µM): completely blocked influx; IC50 (CatSper [2]; pIC50, inhibition of PGE1-induced calcium influx, opener 10 nM PGE1 (EC80)): 8320 nM; IC50 (CatSper [2]; pIC50, inhibition of l-sirenin-induced calcium influx, opener 3 µM l-sirenin (EC80)): 8130 nM; concentration that completely ablated total and progressive motility (human sperm; CASA, human sperm): 30 µM; concentration that completely ablated HAM (human sperm; HAM induced with 100 nM PROG or 100 nM PGE1, 4 hours, capacitating conditions): 10 µM |

From publication PMC8969127 (Molecular Pharmacology, 2022)
